Laboratory results reported in ChEMBL document CHEMBL1126251, “alpha-Methylated analogues of triiodothyroalkanoic acids: synthesis and biological activity” (J Med Chem, 1992).
“And” between values parts separate entries of the source, which are not always exact repeats. Identical values can stand only once.

Columns and labels:
[1] = target: T1, Glycerol-3-phosphate dehydrogenase [NAD(+)], cytoplasmic (Rattus norvegicus) (UniProt O35077); test: Effect on rat hepatic glycerophosphate dehydrogenase alpha (GPD) activity 3 days after injection of 10e-6 mol/kg.
T1 sequence (whole entry): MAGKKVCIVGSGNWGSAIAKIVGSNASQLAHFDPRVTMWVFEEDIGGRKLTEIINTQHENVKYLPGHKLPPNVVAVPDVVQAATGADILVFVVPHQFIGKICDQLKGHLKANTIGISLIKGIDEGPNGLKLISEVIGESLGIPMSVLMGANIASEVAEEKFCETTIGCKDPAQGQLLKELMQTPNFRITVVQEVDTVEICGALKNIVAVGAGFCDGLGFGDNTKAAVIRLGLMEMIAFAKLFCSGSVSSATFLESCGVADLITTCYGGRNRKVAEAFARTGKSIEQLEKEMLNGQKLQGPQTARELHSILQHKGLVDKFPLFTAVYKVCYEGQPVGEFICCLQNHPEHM

[2] = target: T2, NADP-dependent malic enzyme (Rattus norvegicus) (UniProt P13697); test: Effect on rat hepatic Malic enzyme activity relative to L-T3.
T2 sequence (whole entry): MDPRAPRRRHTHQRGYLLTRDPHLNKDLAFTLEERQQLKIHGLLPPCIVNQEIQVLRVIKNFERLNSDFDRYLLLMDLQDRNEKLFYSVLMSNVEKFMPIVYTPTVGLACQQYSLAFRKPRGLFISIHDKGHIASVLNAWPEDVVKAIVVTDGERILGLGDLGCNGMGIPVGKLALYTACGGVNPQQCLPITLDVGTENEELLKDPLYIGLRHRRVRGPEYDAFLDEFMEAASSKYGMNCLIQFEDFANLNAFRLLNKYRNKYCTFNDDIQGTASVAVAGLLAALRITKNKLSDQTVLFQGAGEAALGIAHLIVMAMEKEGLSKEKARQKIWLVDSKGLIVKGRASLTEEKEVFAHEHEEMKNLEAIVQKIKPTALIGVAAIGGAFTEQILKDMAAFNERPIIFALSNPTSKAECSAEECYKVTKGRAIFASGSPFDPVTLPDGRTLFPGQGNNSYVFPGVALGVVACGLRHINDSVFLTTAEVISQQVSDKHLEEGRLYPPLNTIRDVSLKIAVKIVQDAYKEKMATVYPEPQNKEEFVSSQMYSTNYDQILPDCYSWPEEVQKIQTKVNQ

[3] = target: T2, NADP-dependent malic enzyme (Rattus norvegicus); test: Effect on rat hepatic Malic enzyme activity 3 days after injection of 10e-6 mol/kg.
How it was run: (§1)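 Liver homogenized in 0.25 M sucrose, 1 mM EDTA, 100 mM Tris pH 7.5, then spun at 2000g and 40000g to give cytoplasmic fraction. Malic enzyme activity followed as NADP+ reduction at 340 nm, normalized to Bradford protein. Reported as increase over vehicle controls, nmol/min per mg protein. Two rats per dose, duplicate assays.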

Rattus norvegicus [4] = test: Effect on the plasma cholesterol levels after subcutaneous administration of 4 nmol/kg in Dawley rats.; assay type: functional
How it was run: (§2)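 Normal Sprague-Dawley rats (265 ± 10 g) on pellet diet with 2% cholesterol and 1% cholic acid for 7 days, given daily subcutaneous injections at 4–16 nmol/kg. Five rats per group; values in mg/dL ± SD. Significance tested against vehicle-treated cholesterol-diet controls.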

Rattus norvegicus [5] = organism: Rattus norvegicus; test: Affinity to rat hepatic nuclei relative to L-T3.; assay type: functional
How it was run: (§3)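 Hepatic nuclear fraction from thyroidectomized rats in 0.25 M sucrose, 1.1 mM MgCl2, 2 mM EDTA, 5 mM DTT, 20 mM Tris pH 7.85 (83 μg DNA/mL). Incubated with [125I]-L-T3 (final 0.075 nM) and competitor at 0.025–100 nM, five to eight concentrations, quadruplicate. Nonspecific binding measured with 1 μM unlabeled T3. IC50 from Hill plot x-intercept; Ki calculated from IC50; relative affinity = Ki(L-T3)/Ki(analogue).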

Rattus norvegicus [6] = test: Effect on the plasma cholesterol levels after subcutaneous administration of 8 nmol/kg in Dawley rats.; assay type: functional; set-up: unit: mg/dL; how it was run: as §2
[7] = target: T2, NADP-dependent malic enzyme (Rattus norvegicus); test: Effect on rat hepatic Malic enzyme activity 3 days after injection of 10e-5 mol/kg.; how it was run: as §1
[8] = target: T1, Glycerol-3-phosphate dehydrogenase [NAD(+)], cytoplasmic (Rattus norvegicus); test: Effect on rat hepatic glycerophosphate dehydrogenase alpha (GPD) activity relative to L-T3.
Rattus norvegicus [9] = test: Effect on the plasma cholesterol levels after subcutaneous administration of 16 nmol/kg in Dawley rats.; assay type: functional; how it was run: as §2
Rattus norvegicus [10] = organism: Rattus norvegicus; test: (§4) In vitro concentration required to displace [125I]L-T3 from rat hepatic nuclei.; assay type: functional, organism-based; how it was run: as §3
[11] = In vitro concentration required to displace [125I]L-T3 from Thyroid receptor of rat hepatic nuclei.; how it was run: as §3
[12] = Affinity to rat hepatic nuclei relative to L-T3 (Thyroid receptor).; how it was run: as §3
[13] = target: T1, Glycerol-3-phosphate dehydrogenase [NAD(+)], cytoplasmic (Rattus norvegicus); test: Effect on rat hepatic alpha-glycerophosphate dehydrogenase (GPD) activity 3 days after injection of 10e-6 mol/kg.
[14] = target: T2, NADP-dependent malic enzyme (Rattus norvegicus); test: Effect on rat hepatic malic enzyme(ME) activity 3 days after injection of 10e-6 mol/kg.; how it was run: as §1
[15] = target: T1, Glycerol-3-phosphate dehydrogenase [NAD(+)], cytoplasmic (Rattus norvegicus); test: Effect on rat hepatic alpha-glycerophosphate dehydrogenase (GPD) activity 3 days after injection of 10e-5 mol/kg.
[16] = target: T2, NADP-dependent malic enzyme (Rattus norvegicus); test: Effect on rat hepatic malic enzyme(ME) activity relative to L-T3.
[17] = target: T1, Glycerol-3-phosphate dehydrogenase [NAD(+)], cytoplasmic (Rattus norvegicus); test: Effect on rat hepatic alpha-glycerophosphate dehydrogenase (GPD) activity relative to L-T3.
Rattus norvegicus [18] = test: Effect on the plasma cholesterol levels after subcutaneous administration of 16 nmol/kg in Dawley rats. p < 0.01; assay type: functional; how it was run: as §2
[19] = as §4

L-T3 [2]	ME increase (nM min-1 mg-1) [3]	ME increase (nM min-1 mg-1) [7]	L-T3 [8]	Structure (SMILES)	Activity (Rattus norvegicus [4])	T3 (Rattus norvegicus [5])	Activity (Rattus norvegicus [6])	further results
100%	19.5	31.8	100%	N[C@@H](Cc1cc(I)c(Oc2ccc(O)c(I)c2)c(I)c1)C(=O)O [LIOTHYRONINE]	251	100%	138	GDPactivity (nM min-1 mg-1) [1]: 7.5 and 18.3; Activity (Rattus norvegicus [9]): 101
–	–	–	–	CC(C(=O)O)c1cc(I)c(Oc2ccc(O)c(I)c2)c(I)c1 (racemic) [listing 1 of 2 here]	259	17%	216	Ki (Rattus norvegicus [10]): 9.03 nM
–	–	–	–	CC(N)(Cc1cc(I)c(Oc2cc(I)c(O)c(I)c2)c(I)c1)C(=O)O (stereo not given)	–	–	–	Ki [11]: 63.3 nM; Relative affinity [12]: 2%
–	–	–	–	CC(C(=O)O)c1cc(I)c(Oc2ccc(O)c(I)c2)c(I)c1 (racemic) [listing 2 of 2 here]	–	–	–	ME increase (nM min-1 mg-1) [2]: 15.5; GDP activity (nM min-1 mg-1) [13]: 1.5; ME increase (nM min-1 mg-1) [14]: 5.6; GDP activity (nM min-1 mg-1) [15]: 6.6; L-T3 [16]: 41%; L-T3 [17]: 31%
36%	5.5	12.9	43%	O=C(O)CCc1cc(I)c(Oc2ccc(O)c(I)c2)c(I)c1 [THYROPROPIC ACID]	–	–	285	Activity (Rattus norvegicus [18]): 202
62%	13.1	18.6	77%	CC(Cc1cc(I)c(Oc2ccc(O)c(I)c2)c(I)c1)C(=O)O (racemic)	–	61%	–	GDPactivity (nM min-1 mg-1) [1]: 7.8 and 12.1; Ki [19]: 2.56 nM
42%	6.8	14.7	36%	CC(Cc1cc(I)c(Oc2cc(I)c(O)c(I)c2)c(I)c1)C(=O)O (racemic)	–	12%	–	Ki [19]: 13 nM
–	–	–	–	CC(C(=O)O)c1cc(I)c(Oc2ccc(O)c(I)c2)c(I)c1 (stereo in doubt)	262	–	147	Activity (Rattus norvegicus [9]): 119
–	–	–	–	O=C(O)Cc1cc(I)c(Oc2ccc(O)c(I)c2)c(I)c1 [TIRATRICOL]	–	199%	–	ME increase (nM min-1 mg-1) [2]: 22.5; GDP activity (nM min-1 mg-1) [13]: 4.8; ME increase (nM min-1 mg-1) [14]: 13; GDP activity (nM min-1 mg-1) [15]: 12.9; L-T3 [16]: 69%; L-T3 [17]: 69%
